# Experimental data from different studies.
# Protocols differ between the studies behind these lines.
Compound,tested on,assay,test system,conditions,endpoint,value
CN1CCN(c2cnc3c(cc(C(=O)NCc4ccc(Cl)cc4)c(=O)n3CC(=O)N3CC(C)(F)C3)n2)C1=O,B-95-8,"cell growth or viability, ATP luminescence",,5 days,CC50,4.61 µM
Cn1nc2c(=O)n(C3CC3)ncc2c1[C@](O)(c1cnc(C(F)(F)F)c(Cl)c1)C(F)(F)F,,metabolic stability,"male Sprague-Dawley rat, hepatocytes","0.5 µM, pH 7.4",hepatocyte CLint,0.9 µL/min/10⁶ cells
COc1ccc2c(C[Se][C@@H]3O[C@H](CO)[C@H](O)[C@H](O)[C@H]3O)cc(=O)oc2c1,THP-1,"cell growth or viability, WST-1",,24 h,CC50,> 100 µM
Cc1ccc(Cn2cc(C(=O)NN)c(=O)c3cc(Oc4ccccc4)ccc32)cc1,,metabolic stability,"male rat, liver microsomes",1 µM,microsomal CLint,< 11.6 µL/min/mg
CN/C(=N/CCSCc1nc[nH]c1C)NC#N,,metabolic stability,"human, hepatocytes","0.5 µM, pH 7.4",hepatocyte CLint,2.15 µL/min/10⁶ cells
COC(=O)COc1c(Cc2cc(C(C)(C)CC(C)(C)C)cc(-n3nc4ccccc4n3)c2OCC(=O)OC)cc(C(C)(C)CC(C)(C)C)cc1-n1nc2ccccc2n1,MCF7,"cell growth or viability, MTT",,"10 µM, 48 h",viability,4.9%
CC(=O)OC[C@H]1O[C@@H]([Se]Cc2ccc3ccccc3n2)[C@H](OC(C)=O)[C@@H](OC(C)=O)[C@@H]1OC(C)=O,THP-1,"cell growth or viability, WST-1",,24 h,CC50,~50 µM
CC1(F)CN(C(=O)Cn2c(=O)c(C(=O)NCc3ccc(Cl)cc3)cc3nc(N4CCNC4=O)cnc32)C1,B-95-8,"cell growth or viability, ATP luminescence",,5 days,CC50,3.59 µM
